From ChEMBL document CHEMBL5058577, “EUbOPEN Chemogenomics Library 2 (Multiplex)” (2022)

System: Fibroblast
Experiment: Multiplex assay against human fibroblast
Format: toxicity, cell-based
Method in brief: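 Values for tubulin, mitochondrial-mass and membrane-permeability phenotypes are per cents of cells with healthy nuclei. These cells were identified by CellPathfinder machine-learning gating of live cells that had been stained at seeding with Hoechst33342, BioTracker Green Microtubule Cytoskeleton Dye, MitoTracker Red and Annexin V Alexa Fluor 680 and imaged on a CQ1 microscope at 37°C and 5% CO2 after compound addition. The gating first set Hoechst high-intensity objects apart from normal cells, then split normal cells into healthy, pyknosed or fragmented nuclei, and pyknosed cells into mitotic or apoptotic.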

[1] = 12 h, 1 µM, compound concentration 1 uM, replicate 1
[2] = 12 h, 1 µM, compound concentration 1 uM, replicate 2
[3] = 12 h, 10 µM, compound concentration 10 uM, replicate 1
[4] = 12 h, 10 µM, compound concentration 10 uM, replicate 2
[5] = 24 h, 1 µM, compound concentration 1 uM, replicate 1
[6] = 24 h, 1 µM, compound concentration 1 uM, replicate 2
[7] = 24 h, 10 µM, compound concentration 10 uM, replicate 1
[8] = 24 h, 10 µM, compound concentration 10 uM, replicate 2
[9] = 48 h, 1 µM, compound concentration 1 uM, replicate 1
[10] = 48 h, 1 µM, compound concentration 1 uM, replicate 2
[11] = 48 h, 10 µM, compound concentration 10 uM, replicate 1
[12] = 48 h, 10 µM, compound concentration 10 uM, replicate 2

CN(C)C/C=C/C(=O)Nc1ccc(C(=O)N2CCCC(Nc3ncc(Cl)c(-c4c[nH]c5ccccc45)n3)C2)cc1 (centres undefined)
Population Apoptotic (%) [1]: 48% | Population Fragmented Nuclei (%) [1]: 15% | Population Healthy Nuclei (%) [1]: 64% | Population Hoechst High Intensity Objects (%) [1]: 2% | Population Membrane Permeable-Phenotype (%) [1]: 2% | Population Mitochondria Different-Phenotype (%) [1]: 11% | Population Mitotic Cells (%) [1]: 51% | Population Normal (%) [1]: 97% | Population Pyknosed Nuclei (%) [1]: 19% | Population Tubulin-Different-Phenotype (%) [1]: 40% | Total Cell Count [1]: 152 | Population Apoptotic (%) [2]: 46% | Population Fragmented Nuclei (%) [2]: 21% | Population Healthy Nuclei (%) [2]: 53% | Population Hoechst High Intensity Objects (%) [2]: 6% | Population Membrane Permeable-Phenotype (%) [2]: 3% | Population Mitochondria Different-Phenotype (%) [2]: 13% | Population Mitotic Cells (%) [2]: 53% | Population Normal (%) [2]: 93% | Population Pyknosed Nuclei (%) [2]: 25% | Total Cell Count [2]: 182 | Population Apoptotic (%) [3]: 59% | Population Fragmented Nuclei (%) [3]: 18% | Population Healthy Nuclei (%) [3]: 53% | Population Hoechst High Intensity Objects (%) [3]: 4% | Population Membrane Permeable-Phenotype (%) [3]: 1% | Population Mitochondria Different-Phenotype (%) [3]: 37% | Population Mitotic Cells (%) [3]: 40% | Population Normal (%) [3]: 95% | Population Pyknosed Nuclei (%) [3]: 27% | Population Tubulin-Different-Phenotype (%) [3]: 77% | Total Cell Count [3]: 140 | Population Apoptotic (%) [4]: 48% | Population Fragmented Nuclei (%) [4]: 23% | Population Healthy Nuclei (%) [4]: 41% | Population Hoechst High Intensity Objects (%) [4]: 8% | Population Membrane Permeable-Phenotype (%) [4]: 12% | Population Mitochondria Different-Phenotype (%) [4]: 19% | Population Mitotic Cells (%) [4]: 51% | Population Normal (%) [4]: 91% | Population Pyknosed Nuclei (%) [4]: 35% | Population Tubulin-Different-Phenotype (%) [4]: 58% | Total Cell Count [4]: 147 | Population Apoptotic (%) [5]: 68% | Population Fragmented Nuclei (%) [5]: 25% | Population Healthy Nuclei (%) [5]: 48% | Population Hoechst High Intensity Objects (%) [5]: 7% | Population Membrane Permeable-Phenotype (%) [5]: 2% | Population Mitochondria Different-Phenotype (%) [5]: 7% | Population Mitotic Cells (%) [5]: 31% | Population Normal (%) [5]: 92% | Population Pyknosed Nuclei (%) [5]: 26% | Population Tubulin-Different-Phenotype (%) [5]: 40% | Total Cell Count [5]: 155 | Population Apoptotic (%) [6]: 37% | Population Fragmented Nuclei (%) [6]: 26% | Population Healthy Nuclei (%) [6]: 49% | Population Membrane Permeable-Phenotype (%) [6]: 10% | Population Mitochondria Different-Phenotype (%) [6]: 10% | Population Mitotic Cells (%) [6]: 62% | Population Pyknosed Nuclei (%) [6]: 23% | Population Tubulin-Different-Phenotype (%) [6]: 54% | Total Cell Count [6]: 181 | Population Apoptotic (%) [7]: 65% | Population Fragmented Nuclei (%) [7]: 13% | Population Healthy Nuclei (%) [7]: 49% | Population Hoechst High Intensity Objects (%) [7]: 2% | Population Membrane Permeable-Phenotype (%) [7]: 0% | Population Mitochondria Different-Phenotype (%) [7]: 52% | Population Mitotic Cells (%) [7]: 34% | Population Normal (%) [7]: 97% | Population Pyknosed Nuclei (%) [7]: 37% | Population Tubulin-Different-Phenotype (%) [7]: 84% | Total Cell Count [7]: 119 | Population Apoptotic (%) [8]: 47% | Population Fragmented Nuclei (%) [8]: 30% | Population Healthy Nuclei (%) [8]: 42% | Population Hoechst High Intensity Objects (%) [8]: 6% | Population Membrane Permeable-Phenotype (%) [8]: 5% | Population Mitochondria Different-Phenotype (%) [8]: 35% | Population Mitotic Cells (%) [8]: 52% | Population Normal (%) [8]: 93% | Population Pyknosed Nuclei (%) [8]: 27% | Population Tubulin-Different-Phenotype (%) [8]: 72% | Total Cell Count [8]: 149 | Population Apoptotic (%) [9]: 63% | Population Fragmented Nuclei (%) [9]: 33% | Population Healthy Nuclei (%) [9]: 36% | Population Hoechst High Intensity Objects (%) [9]: 10% | Population Membrane Permeable-Phenotype (%) [9]: 2% | Population Mitochondria Different-Phenotype (%) [9]: 20% | Population Mitotic Cells (%) [9]: 36% | Population Normal (%) [9]: 90% | Population Pyknosed Nuclei (%) [9]: 30% | Population Tubulin-Different-Phenotype (%) [9]: 48% | Total Cell Count [9]: 150 | Population Apoptotic (%) [10]: 60% | Population Fragmented Nuclei (%) [10]: 35% | Population Healthy Nuclei (%) [10]: 40% | Population Hoechst High Intensity Objects (%) [10]: 8% | Population Membrane Permeable-Phenotype (%) [10]: 8% | Population Mitochondria Different-Phenotype (%) [10]: 25% | Population Mitotic Cells (%) [10]: 40% | Population Normal (%) [10]: 91% | Population Pyknosed Nuclei (%) [10]: 24% | Population Tubulin-Different-Phenotype (%) [10]: 68% | Total Cell Count [10]: 158 | Population Apoptotic (%) [11]: 77% | Population Fragmented Nuclei (%) [11]: 28% | Population Healthy Nuclei (%) [11]: 20% | Population Hoechst High Intensity Objects (%) [11]: 14% | Population Membrane Permeable-Phenotype (%) [11]: 0% | Population Mitochondria Different-Phenotype (%) [11]: 55% | Population Mitotic Cells (%) [11]: 22% | Population Normal (%) [11]: 85% | Population Pyknosed Nuclei (%) [11]: 51% | Population Tubulin-Different-Phenotype (%) [11]: 66% | Total Cell Count [11]: 103 | Population Apoptotic (%) [12]: 68% | Population Fragmented Nuclei (%) [12]: 27% | Population Healthy Nuclei (%) [12]: 41% | Population Hoechst High Intensity Objects (%) [12]: 13% | Population Membrane Permeable-Phenotype (%) [12]: 17% | Population Mitochondria Different-Phenotype (%) [12]: 29% | Population Mitotic Cells (%) [12]: 31% | Population Normal (%) [12]: 86% | Population Pyknosed Nuclei (%) [12]: 30% | Population Tubulin-Different-Phenotype (%) [12]: 80% | Total Cell Count [12]: 130
